# Fewer inactive variants are shown than the library holds.
# B1: tRNA (parent)
# chain: GUUCCGUUGGCGUAAUGGUAACGCGUCUCCCUCCUAAGGAGAAGACUGCGGGUUCGAGUCCCGUACGGAACG
# Variants of: B1
# Test: yeast fitness relative to wild type (ratio to wild type); higher = fitter; tRNA-Arg(CCU), competitive growth, 37 C, YPD
# Procedure, shortened: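 A pool of Saccharomyces cerevisiae strains, each with a tRNA-Arg(CCU) gene variant at the native genomic locus, was competed in YPD at 37°C for 24 hours across six parallel replicates. The variants had been chemically synthesised at a 3% per-site mutation rate over 69 sites, and gene amplicons before and after competition were read by 100-nucleotide paired-end sequencing. Darwinian fitness relative to wild type rested on changes in genotype frequencies. Genotypes required ≥ 100 starting reads, and estimates < 0.5 were set to 0.5.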
row,Variant,yeast fitness
1,U3C C49A,0.599
2,U3C C62U,0.904
3,U3C G25C C33G C61G,≤ 0.5
4,C4A C30G,0.661
5,C4A C30A,0.837
6,C4A C27U U28G C33G A36G,0.533
7,U3G U19A G51A C66G,≤ 0.5
8,C4A C27A C62A,≤ 0.5
9,C4A C11G,0.769
10,U3G U8C C62U,0.525
11,U3C C31A C49G A70C,≤ 0.5
12,C4A A14G C24U U32G A43G A65U,≤ 0.5
13,C4A G6A C30A A65G,≤ 0.5
14,U3G C29A U53A,≤ 0.5
15,C4A C22U U54A,0.685
16,C4A C31G A45G G50C,0.576
17,U3G C11U A40C A45C U47C A57C C62U,≤ 0.5
18,C4A A14U C34G A65U,≤ 0.5
19,C4A C34A C62G,≤ 0.5
20,C4A C49G G63C,0.9
21,C4A A36G C55A C61U,≤ 0.5
22,U3C G10C C27U G68C,≤ 0.5
23,U3C U7A G25A A42U U64A,≤ 0.5
24,C4A A43C G51A G56C,0.516

row,Variant,yeast fitness
1,U3C U8C,0.906
2,U3C U8A,0.639
3,C4A A45C G52A G67U,0.577
4,U3G A43G G56A,0.601
5,C4A A15G C31G G50A,≤ 0.5
6,U3C C61U G67A,0.567
7,C4A C24G C30U A45G,0.523
8,C4A C31G A40U A65U G68C,0.595
9,U3C G56A U59C,0.768
10,C4A C30A A40G G48A,≤ 0.5
11,U3C U13C C24U G52A G68U,≤ 0.5
12,U3G U7C G18A C30G G41U C49G,≤ 0.5
13,C4A C27G G52A,0.713
14,U3C C11A C31A G67U,≤ 0.5
15,C4A C5U C22U C34A C61G,≤ 0.5
16,U3C G25U U64G,≤ 0.5
17,U3G G48A U53G,≤ 0.5
18,U3C U26C A42U C60G G67A,≤ 0.5
19,U3G C24A C34A C46G,0.581
20,U3C U8C C30G U35C A42G C49U G56A G58A A70C,≤ 0.5
21,U3G U28C C62U,0.638
22,U3C G12A G48C,0.558
23,U3C C55U A65G,0.514
24,C4A C29A,0.637

row,Variant,yeast fitness
1,C4A C55U,0.943
2,C4A C55G,0.55
3,U3C C27U G50A,0.648
4,U3C C31A,0.845
5,U3G C11A G23C G52C,≤ 0.5
6,C4A C22A C55U,≤ 0.5
7,C4A C46G C55G,≤ 0.5
8,C4A G12C,0.679
9,C4A G6A A21C C24U A43G,≤ 0.5
10,U3C U8A A15C,≤ 0.5
11,C4A C5U C22U C34A C62U A70U,≤ 0.5
12,C4A A14C U19A,≤ 0.5
13,U3G C4U A20G U35A G58A G67U,≤ 0.5
14,C4A C46U G68A,0.887
15,U3G U13G C30A C31A,≤ 0.5
16,U3G C4U C30U C33G C55U G68U,≤ 0.5
17,C4A G17A G51C G63A,≤ 0.5
18,U3G C30G A70C,0.628
19,U3G C30G A40C C46U,0.57
20,U3G C11G A15C C60U,≤ 0.5
21,U3G C5G A20C,≤ 0.5
22,C4A C34G A70G,≤ 0.5
23,U3G G44A G67C,≤ 0.5
24,C4A C5U C34U U64G A69U,≤ 0.5

row,Variant,yeast fitness
1,C4A A45U C55U A70C,≤ 0.5
2,C4A A15G G17A,0.724
3,U3C G9A A69U,0.882
4,U3C U16C C30G C31G A37U,0.718
5,U3G C55U,0.784
6,C4A A15G C62U,0.594
7,U3C U8C U13C,0.548
8,U3C U59A C61G,0.587
9,U3C C31U A42G U54A,≤ 0.5
10,U3G G44A C66U,0.582
11,C4A A20G G58A A70C,1.02
12,U3C G38C A40G,0.501
13,C4A C11U A45U C66U,≤ 0.5
14,U3C G12A C24A A36U C61U G67U,0.55
15,U3C G50A,0.961
16,C4A C60U,0.825
17,U3G C4A A40U C66A A69C,≤ 0.5
18,U3C C31U A70U,0.865
19,C4A A20U A43U A57C,≤ 0.5
20,C4A A14U A20C U28G G67A A70G,≤ 0.5
21,C4A C24U U47G,≤ 0.5
22,U3G G63A,0.849
23,C4A A15G C22U A36U C60A,≤ 0.5
24,C4A G10C A57U,≤ 0.5

row,Variant,yeast fitness
1,C4A C5G C22U,≤ 0.5
2,C4A A40U,0.94
3,C4A A40C,0.812
4,C4A C61A G67A,≤ 0.5
5,C4A C11A C33G,0.544
6,U3C U26C,0.886
7,C4A G9A U13G C22U C61A A70C,≤ 0.5
8,U3G C30U G48C A65U G68C,≤ 0.5
9,C4A C5U C22U C34A C62G,≤ 0.5
10,C4A G6A G50A,≤ 0.5
11,C4A C29U C33A A36C A42C A45G,≤ 0.5
12,U3G C31U C49U,0.681
13,U3C C27G C33A,0.655
14,U3C C22U C55G U64A,≤ 0.5
15,C4A A15C C66U,≤ 0.5
16,U3C U19A A57G,0.624
17,C4A G17C,0.629
18,U3G C5A A20G C29U C31A C55U A57C,≤ 0.5
19,U3G A15C,0.511
20,C4A C24G U32C C62U A69C,≤ 0.5
21,U3G A14G C60G,≤ 0.5
22,C4A C5U C22U C34A A65U,≤ 0.5
23,U3C G41A A65C,0.51
24,U3G C4G C22U C29U G52C G63A G67U A70C,≤ 0.5

row,Variant,yeast fitness
1,C4A C11A C33G A57C C61G,0.534
2,C4A C11U U32A G38C C55U G58A G67A,≤ 0.5
3,C4A C29G G50A,≤ 0.5
4,C4A A20C C27U,0.636
5,U3C C27A,0.706
6,U3G G51A C66U,≤ 0.5
7,U3G A21C G67U,≤ 0.5
8,C4A C27G C31G,≤ 0.5
9,C4A C22U C24A C29A A36C,0.518
10,C4A A70G,0.93
11,C4A A70U,0.879
12,C4A A15G C27U,0.664
13,U3G C5U,0.724
14,C4A G10A A21G C22G A65G,≤ 0.5
15,C4A A37U C55U,0.585
16,U3C U7G A14C C31A,0.788
17,C4A A14G U26A,≤ 0.5
18,C4A C11U C34G C62A,0.748
19,U3C G17C A40G C61U,≤ 0.5
20,C4A A14G G17A C60G,≤ 0.5
21,U3C G12A G50A,0.662
22,U3G G17C G18C C22A C60A C66U,≤ 0.5
23,U3C U19A U28A C60G,≤ 0.5
24,C4A G9C C30A G39A C61G,≤ 0.5

row,Variant,yeast fitness
1,U3C C29G G44C C49G A57C,≤ 0.5
2,U3C U32A C46G C62A,≤ 0.5
3,U3G C4U,0.915
4,U3C G10C C27U C66U,≤ 0.5
5,U3G A45G A69U,0.763
6,C4A A20U U28A C31U C55G A57C,≤ 0.5
7,C4A A36C,0.686
8,U3G U13C A14U C61G C62U,≤ 0.5
9,U3C U19A C22U G63A,≤ 0.5
10,U3C C11A C24U A42G G63A,≤ 0.5
11,U3C U28C,1.08
12,U3C G25U U59C A69C,0.531
13,U3C C30U,0.879
14,C4A G9C C11G C30A C55A C62A,≤ 0.5
15,C4A C27U U28G C33G A36G G50C C66U,≤ 0.5
16,U3G G18A A65U,0.548
17,C4A A14C A21G C29A C34U A69U,≤ 0.5
18,C4A G10A G50A,≤ 0.5
19,U3C U59C A65C A69G,0.593
20,U3G C11U G67A,0.564
21,U3C C11G A42C C49U,≤ 0.5
22,U3G C24A C30U,≤ 0.5
23,C4A C22G C29U U35C,≤ 0.5

# From the RNAGym collection of RNA variant scans (doi:10.1126/science.aae0568)
